Results from different studies.
Compare with care: the assays were run in different laboratories.
Read-out: cell growth or viability

Structure (SMILES) | cell line | assay | setting | endpoint | result
CCOC(=O)c1cc(C)n(Cn2cnc3ccccc32)n1 | SH-SY5Y | MTT | 24 h | IC50 | 121 µM
Cc1nc(NC(=O)N2CCC[C@H]2C(N)=O)sc1-c1ccnc(C(C)(C)C(F)(F)F)c1 | NCI-H596 | ATP luminescence | 5 days | EC50 | 0.492 µM
OCn1ccnc1 | SH-SY5Y | MTT | 24 h | IC50 | 6.97 µM
Cc1cnc(CNC(=O)c2c(=O)c3ccc(N4CCCN(C)CC4)nc3n3c2sc2ccccc23)cn1 | PLC-PRF-5 | imaging | 72 h | IC50 | 0.33 µM
[Cl-].[Li+] | CHO | MTT | – | IC50 | > 10000 µM
Cc1cc(C)n(Cn2cnc3ccccc32)n1 | SH-SY5Y | MTT | 24 h | IC50 | 82.7 µM
CCOc1ccc(Nc2c3c(nc4ccccc24)CCC3)cc1 | J774.1 | resazurin | 72 h | IC50 | 33.2 µM
C[C@H](Nc1ccc2c(c1)OCCn1cc(N3C(=O)OC[C@H]3C(F)F)nc1-2)C(N)=O | NCI-H596 | ATP luminescence | 5 days | EC50 | 0.0829 µM
c1ccc(Oc2ccc(Nc3c4c(nc5ccccc35)CCC4)cc2)cc1 | J774.1 | resazurin | 72 h | IC50 | 45.8 µM
CN1CCN(c2ccc(Nc3c4ccccc4nc4ccccc34)cc2)CC1 | PLC-PRF-5 | imaging | 72 h | IC50 | 3.2 µM
Cc1nc(Nc2ncc(C(=O)Nc3c(C)cccc3Cl)s2)cc(N2CC[C@H](O)C2)n1 | HuT78 | ATP luminescence | 10 µM, 72 h | inhibition | 7%
